Measured values collected from several papers.
Protocols differ between the studies behind these lines.
Cell line: HCT-116
Observed: cell growth or viability

SMILES | technique | time | IC50
O=C1/C(=C/c2ccc([N+](=O)[O-])cc2[N+](=O)[O-])NC(=S)N1c1ccccc1 | MTT | – | 98.5 µg/mL
O=[N+]([O-])c1ccc(O)c(C=NNc2ccc(C(F)(F)F)cc2)c1 | MTT | 24 h | 11.3 µM
CCCNC(=S)N/N=C/c1cccc2cc3ccccc3nc12 | MTT | 48 h | 43.3 µM
Cc1cc2c(C(N)=O)cccc2n1-c1nc2c(c(NCc3ccccn3)n1)CCCN2 | ATP luminescence | 72 h | 0.8 µM
CCc1ccc(N=C2C(=O)N(Cc3ccccc3)c3ccccc32)cc1 | MTT | 48 h | 0.9 µM
CC(C)c1ccc(/C=C2\N=C(SCc3ccccc3)N(c3ccccc3)C2=O)cc1 | MTT | – | 72.9 µg/mL
CC(C)c1cccc(C(C)C)c1N=C1C(=O)Nc2ccccc21 | MTT | 48 h | 4.65 µM
FC(F)(F)c1ccc(-c2nnc(-c3nn(Cc4ccc(Cl)cc4Cl)c4ccccc34)o2)cc1 | – | 48 h | 323 µM
O=C1CS/C(=N\c2cc(C(F)(F)F)ccc2-c2nnc(N3C(=O)CS/C3=N\c3ccc(F)c(O)c3)s2)N1c1ccc(F)c(O)c1 | MTT | – | 21.2 µM
COc1cc(N=C2C(=O)Nc3ccccc32)cc(OC)c1 | MTT | 48 h | 24.4 µM
FC(F)(F)c1cc(OCc2cc(-c3ccccc3)no2)c2ccccc2n1 | MTS | 72 h | > 100 µM
COc1cccc2c1C(=O)c1c(O)c3c(c(O)c1C2=O)C[C@@](O)(C(=O)CO)C[C@@H]3O[C@H]1C[C@H](N)[C@H](O)[C@H](C)O1 | – | 96 h | 0.00382 µM
Cc1ccc(CN2C(=O)C(=Nc3cccc(Cl)c3)c3ccccc32)cc1 | MTT | 48 h | 1.05 µM
CC(=O)O[C@@H]1[C@@H](OC(C)=O)[C@H](OC(C)=O)CO[C@H]1n1cc(Cn2c(C(C)=O)nc3ccccc32)nn1 | LDH | 48 h | 7.74 µM
O=c1cc(OCc2cc(-c3ccccc3)no2)c2ccccc2o1 | MTS | 72 h | > 100 µM
COc1ccc(N(Cc2csc(-c3ccc(C)cc3)n2)C(=O)CCCCCC(=O)NO)cc1 | MTT | 72 h | 1.19 µM
Clc1ccc(Cn2nc(-c3ncc(-c4ccccc4)s3)c3ccccc32)c(Cl)c1 | – | 48 h | 404 µM
O=C(C=Cc1ccc(OCCOc2ccc(C=CC(=O)c3cccs3)cc2)cc1)c1cccs1 | MTT | 48 h | 17.1 µM
O=C(CSc1nc2ccccc2s1)N/N=C/c1ccc(OCC(=O)Nc2cccc(Br)c2)cc1 | MTS | 72 h | > 100 µM
O=C1Nc2ccccc2C1=Nc1ccccc1Br | MTT | 48 h | > 100 µM
CNC(=S)N/N=C/c1cccc2cc3ccccc3nc12 | MTT | 48 h | 21.8 µM
O=[N+]([O-])c1cc(Br)c(O)c(C=NNc2ccc(Br)cc2)c1 | MTT | 24 h | 15.3 µM
CONC(=O)c1cccc2c1cc(C)n2-c1nc2c(c(NCc3ccccc3)n1)CCCN2 | ATP luminescence | 72 h | 0.7 µM
Cc1nnc(-c2nn(Cc3ccc(Cl)cc3Cl)c3ccccc23)o1 | – | 48 h | 48.4 µM
O=[N+]([O-])c1cc(I)c(O)c(C=NNc2ccc(C(F)(F)F)cc2)c1 | MTT | 24 h | 9.43 µM
FC(F)(F)c1cc(OCc2cc(-c3ccccn3)no2)c2ccccc2n1 | MTS | 72 h | > 100 µM
COc1ccc2c(-c3nc(-c4ccccc4)no3)nn(Cc3ccncc3)c2c1 | – | 48 h | 10.8 µM
O=C1C(=Nc2ccccc2I)c2ccccc2N1Cc1ccc(Br)cc1 | MTT | 48 h | 1.33 µM

SMILES | technique | time | IC50
O=C1/C(=C/c2ccc(O)cc2O)NC(=S)N1c1ccccc1 | MTT | – | 91.3 µg/mL
Cc1cc(NS(=O)(=O)c2ccc(NC(=O)/C(C#N)=C/c3ccc(N4CCOCC4)cc3)cc2)no1 | MTT | 48 h | 67.8 µM
O=[N+]([O-])c1ccc(O)c(C=NNc2ccc(Br)cc2)c1 | MTT | 24 h | 7.23 µM
O=C1CSC(=Nc2cc(C(F)(F)F)ccc2-c2nnc(N3C(=O)CSC3=Nc3ccc([N+](=O)[O-])cc3)s2)N1c1ccc([N+](=O)[O-])cc1 | MTT | – | 74.4 µM
O=c1cc(OCc2cc(-c3ccc(C(F)(F)F)cc3)no2)c2ccccc2o1 | MTS | 72 h | > 100 µM
O=C1C(=Nc2cccc(Cl)c2)c2ccccc2N1Cc1ccc([N+](=O)[O-])cc1 | MTT | 48 h | 0.84 µM
Cc1cc(NS(=O)(=O)c2ccc(NC(=O)/C(C#N)=C/c3ccc(N4CCCCC4)cc3)cc2)no1 | MTT | 48 h | 14.5 µM
O=C(C=Cc1cccs1)c1ccc(OCCCOc2ccc(C(=O)C=Cc3cccs3)cc2)cc1 | MTT | 48 h | 30.7 µM
Cc1cc2c(C(N)=O)cccc2n1-c1nc2c(c(OCc3ccccc3)n1)CCCN2 | ATP luminescence | 72 h | 3.4 µM
O=C(CSc1nc2ccccc2s1)N/N=C/c1ccc(OCC(=O)Nc2ccc([N+](=O)[O-])cc2)cc1 | MTS | 72 h | 52.9 µM
O=C1CSC(=Nc2cc([N+](=O)[O-])ccc2[N+](=O)[O-])N1c1nnc(-c2ccc(C(F)(F)F)cc2N=C2SCC(=O)N2c2cc([N+](=O)[O-])ccc2[N+](=O)[O-])s1 | MTT | – | 80.9 µM
FC(F)(F)c1ccc(-c2cc(CNc3cccc4cccnc34)on2)cc1 | MTS | 72 h | > 100 µM
c1ccc(-c2noc(-c3nn(Cc4ccc5ccccc5c4)c4ccccc34)n2)cc1 | – | 48 h | 173 µM
Cc1cc2c(C(N)=O)cccc2n1-c1nc2c(c(NCc3ccccc3)n1)CCCN2 | ATP luminescence | 72 h | 0.7 µM
CC(=O)OC[C@H]1O[C@@H](n2cc(Cn3c(C(C)=O)nc4ccccc43)nn2)[C@H](OC(C)=O)[C@@H](OC(C)=O)[C@H]1OC(C)=O | LDH | 48 h | 6.49 µM
Fc1ccc(NC(=S)N/N=C/c2cccc3cc4ccccc4nc23)cc1 | MTT | 48 h | > 50 µM
O=C1CS/C(=N\c2ccc(F)cc2O)N1c1nnc(-c2ccc(C(F)(F)F)cc2/N=C2\SCC(=O)N2c2ccc(F)cc2O)s1 | MTT | – | 17.2 µM
COc1cccc2c1C(=O)c1c(O)c3c(c(O)c1C2=O)C[C@@](O)(C(=O)CO)C[C@@H]3O[C@H]1C[C@H](N)[C@H](O)[C@H](C)O1 | LDH | 48 h | 8.12 µM
Cc1cc(C)n(Cn2cnc3ccccc32)n1 | MTT | 24 h | 70.2 µM
O=C1C(=Nc2ccccc2I)c2ccccc2N1Cc1ccc([N+](=O)[O-])cc1 | MTT | 48 h | 1.7 µM
OCn1cncn1 | MTT | 24 h | 48.8 µM
c1ccc(-c2cc(CNc3cccc4cccnc34)on2)nc1 | MTS | 72 h | > 100 µM
O=c1[nH]cc(F)c(=O)[nH]1 | MTT | 72 h | 3.09 µM
Fc1ccc2c(-c3nnc(Cc4ccccc4)s3)nn(Cc3ccccc3)c2c1 | – | 48 h | 73.9 µM
COc1ccc(N=C2SCC(=O)N2c2nnc(-c3ccc(C(F)(F)F)cc3N=C3SCC(=O)N3c3ccc(OC)cc3)s2)cc1 | MTT | – | 65.2 µM
Cc1cccc(NC(=O)Cn2cc(COc3ncnc4[nH]cnc34)nn2)c1 | MTT | – | 55.3 µM
O=P1(c2ccccc2)CCCCC1 | MTT | 72 h | > 100 µM
